In the library only some 2.7% were active in any assay of this set; here they are far more common.
V1R ag counter: activates human V1a receptor in oxytocin agonist counter-screen | activation, % at 3 µM | 0.25% of 320,000 active | CHO-V1R cells, Fluo-8 calcium fluorescence, agonist mode; 0% DMSO, 100% 3 nM vasopressin | P37288 | AID 2797;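 active = activation above the mean activation of all tested compounds plus 3 SD, per screening run, cut at about 20% in these data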;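 also: signal is peak over basal fluorescence ratio across a 100 second FLIPR read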
OX1R antag-1: OX1R (human) antagonism. O43613. OX1R-expressing cells, FRET antagonist read-out. inhibition, % at 6.6 µM. 1.8% of 330,000 active; in the data active = inhibition mostly above about 38%, no sharp cut-off; inactive = mostly below about 40%;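 also: 0% = agonist challenge alone and 100% = reference antagonist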
Target sequence (O43613 whole entry, looked up): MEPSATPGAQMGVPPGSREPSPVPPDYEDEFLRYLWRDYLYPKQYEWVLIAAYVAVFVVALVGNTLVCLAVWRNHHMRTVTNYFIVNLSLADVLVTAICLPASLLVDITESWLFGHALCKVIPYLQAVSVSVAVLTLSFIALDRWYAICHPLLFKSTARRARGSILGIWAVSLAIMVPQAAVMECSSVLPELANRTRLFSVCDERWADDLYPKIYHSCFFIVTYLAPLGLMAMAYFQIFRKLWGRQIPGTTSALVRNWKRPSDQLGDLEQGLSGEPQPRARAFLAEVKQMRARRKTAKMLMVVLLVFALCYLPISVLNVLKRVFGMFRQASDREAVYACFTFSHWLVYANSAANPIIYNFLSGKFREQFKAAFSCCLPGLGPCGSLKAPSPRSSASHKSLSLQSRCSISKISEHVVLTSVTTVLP
OXTR agonist: agonists of human oxytocin receptor | CHO-OTR cells, Fluo-8 calcium fluorescence; normalized: DMSO 0%, oxytocin 100% | 0.32% of 320,000 active | activation, % at 3 µM | P30559;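 active = activation above the mean of all tested compounds plus 3 SD, cutoff set per screening run, cut at about 20% in these data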;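 also: peak over basal fluorescence ratio from a 100 s FLIPR kinetic read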
CHO parental Ca: counter-screen: ATP calcium response change in parental CHO cells | parental CHO-K1, ATP-induced calcium, Fluo-8 fluorescence | inhibition, % at 5.6 µM | 0.63% of 330,000 active | AID 463079;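 active = inhibition above that plate's mean sample inhibition plus 3 SD, cut at about 26% in these data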;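 also: 0% = ATP-challenged DMSO wells and 100% = DMSO wells without ATP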
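test system = CHO parental line | reagent = ATP stimulus | measured by = intracellular calcium via Fluo-8 no-wash fluorescent dye | control set = ATP and no-ATP DMSO wells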
OX1R antag-2: blocks the human orexin 1 receptor | O43613 | CHO/OX1R cells, Fluo-8 calcium fluorescence, orexin A | inhibition, % at 5 µM | 0.43% of 330,000 active;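 active = inhibition above its plate's threshold, mean inhibition of all tested compounds on the plate plus 3 SD, cut at about 37% in these data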;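 also: 0% = orexin A challenge wells and 100% = SB-334867-A antagonist wells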
OXTR potentiate: human OXTR potentiation; CHO-OTR cells, Fluo-8 calcium fluorescence, potentiator mode; 0% = oxytocin EC15, 100% = EC100; 0.061% of 320,000 active; AID 2445; activation, % at 3 µM;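 active = activation above that plate's cutoff, the mean activation of tested compounds plus 3 SD, cut at about 6.6% in these data, passing the limit was not always enough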;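 also: 100% uses oxytocin at 75 nM as the full agonist control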
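Dosing: Single dose, 3.0 µM nominal final compound concentration | Material: Human OTR in CHO cells | Technique: Kinetic Fluo-8 calcium fluorescence | Benchmarks: EC15 oxytocin alone as 0%, 75 nM oxytocin as 100% | Probe or stimulus: Oxytocin at about EC15, sub-maximal agonist stimulus | Incubation: Compound 6 min at room temperature before oxytocin, 100 s read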
OX1R HTRF conf: confirmation of human orexin 1 receptor antagonists, HTRF format; shares compounds with OX1R antag-1; OX1R-expressing cells, HTRF antagonist assay; inhibition, % at 6.6 µM; 49% of 1,800 active; in the data active = inhibition above about 55%;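 also: CHO cells expressing OX1R stimulated with orexin A at about EC80; 0% = agonist challenge alone and 100% = reference antagonist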
CHO-K1 HTRF: counter-screen for OX1R antagonists: effect in parental CHO-K1 cells | shares compounds with OX1R antag-1 | HTRF counterscreen | inhibition, % at 6.6 µM | 48% of 1,800 active; in the data active = inhibition above about 17%;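 also: 0% = agonist challenge with vehicle and 100% = vehicle alone without agonist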
* hit, by the source's call; . = no result shown.

SMILES	V1R ag counter	OX1R antag-1	OXTR agonist	CHO parental Ca	OX1R antag-2	OXTR potentiate	OX1R HTRF conf	CHO-K1 HTRF
COc1cccc(/C=C2/SC(=O)N(C)C2=O)c1OCc1ccc(C(=O)O)cc1	1.5	102.0*	0.2	-10.8	-6.5	-20.5	32.4	35.3*
COc1cc(CCC(=O)NNC(=O)c2ccc(Cl)cc2)cc(OC)c1OC	1.9	9.6	0.2	-11.2	-11.3	-3.2	.	.
NC(=O)c1cc(N)ccc1N1CCCC1	1.6	87.0*	0.7	-8.1	-12.0	-7.6	53.6	19.0*
COc1cccc2c1C(=O)C=C(C)C2=O	3.3	124.1*	0.2	-2.2	-20.5	-3.6	71.7*	92.2*
CCN1C(=O)CC2(C[N+]3(C)CCC2CC3)C1=O (stereo unspecified)	0.0	4.6	-0.1	-14.7	-0.3	-0.3	.	.
COc1ccc(-c2ccc3c(c2)S(=O)(=O)c2cccc(C(=O)N4CCN(C5CCCCC5)CC4)c2C3=O)cc1OC	2.4	26.2	2.1	-12.6	-2.4	-5.8	.	.
CN(Cc1ccc(N(C)C)cc1)C(=O)c1cc2ccccc2o1	3.1	21.0	-0.9	6.1	6.5	-15.0	.	.
CCCCNC(=O)CCC(=O)Nc1ccc2nc(N3CCN(C)CC3)cc(C)c2c1	0.3	0.2	0.2	-4.2	4.0	3.2	.	.
O=C(NCC1CCN(C(=O)c2ccc([N+](=O)[O-])cc2)CC1)c1ccc([N+](=O)[O-])cc1	0.4	86.1*	-1.3	-4.5	-24.1	-9.0	42.2	35.9*
Nc1c(Cl)ncnc1N/N=C/c1ccnc2ccccc12	0.2	52.3	0.6	-17.2	-29.3	-6.1	.	.
Cc1ccc(C(=O)O/N=C2\CC3CCC2(C)C3(C)C)cc1 (stereo unspecified)	-1.6	10.7	-1.9	-18.6	-18.4	-5.5	.	.
CC1(C)OC(=O)C(=NNc2ccc(O)cc2)C(=O)O1	-0.1	82.1*	0.5	23.1	-3.8	-9.5	19.3	24.0*
Cc1ccc([C@@H]2CC=C(C(=O)O)[C@H](c3ccccc3F)N2S(=O)(=O)c2ccccc2C)cc1	0.0	78.4*	-0.8	-10.2	29.6	-4.7	81.3*	0.6
COc1ccc2nc(NC(=O)c3cccnc3SC)sc2c1	0.4	87.8*	-1.1	-11.1	12.0	-14.0	76.9*	10.5
Cc1ccc(OCCNC(=O)c2ccccc2SCC(=O)N2CCCC2)cc1	5.6	13.7	-1.1	-19.1	-25.5	-3.9	.	.
CC(=O)N=C1SC2CS(=O)(=O)CC2N1c1cccc(Cl)c1Cl (stereo unspecified)	1.2	5.7	-0.2	-13.6	-9.9	-11.5	.	.
Cc1ccc(/C=c2\sc3n(c2=O)CN(c2cccc(Br)c2)CN=3)o1	-0.2	80.4*	-0.9	0.3	-6.8	-3.3	18.1	12.5
COc1cccc(-c2ccc3nnc(SCC(=O)N4CCCC4)n3n2)c1	-1.1	21.5	-2.5	-7.4	-22.3	1.9	.	.
CN1CCc2nc3sc(C(=O)NCc4ccccc4)c(N)c3cc2C1	-0.9	36.0	-0.7	9.7	-20.4	-13.9	.	.
Nn1c(SCC(=O)NCCc2ccc(F)cc2)nnc1C1CCCCC1	3.5	7.4	-2.5	-1.5	-7.8	-1.8	.	.
Cc1c(C(=O)Nc2nccs2)oc2c(Cl)cccc12	-1.0	77.3*	-2.4	-16.0	-3.5	2.3	67.3*	14.4
CCCC(=O)OCCNc1cc(SCCC(=O)OC)c2nonc2c1[N+](=O)[O-]	1.5	120.5*	0.3	-20.4	-10.2	-10.7	64.3*	78.6*
CCCCC[n+]1ccn(C2=C([O-])c3ccccc3C(=O)/C2=N\S(=O)(=O)c2ccccc2)c1	-0.9	99.7*	-2.0	-31.1	-30.1	3.8	46.9	52.3*
CN1CN=C(NS(=O)(=O)c2ccc([N+](=O)[O-])cc2)NC1	0.8	82.8*	0.6	-1.8	-9.7	-3.6	32.2	29.7*
CC1CCN(C(=O)c2ccc3c(c2NCCO)C(=O)c2ccccc2C3=O)CC1	0.2	44.3	3.8	-24.8	-22.5	-11.7	.	.
SMILES	V1R ag counter	OX1R antag-1	OXTR agonist	CHO parental Ca	OX1R antag-2	OXTR potentiate	OX1R HTRF conf	CHO-K1 HTRF
CCOC(=O)C1=C(COC(=O)c2sccc2C)NC(=O)NC1C (stereo unspecified)	0.2	0.7	0.0	-20.2	-3.0	-5.1	.	.
CC12CCC(C(=O)Nc3cc(Cl)ccc3Cl)(C/C1=N\O)C2(C)C (stereo unspecified)	-1.2	13.2	-2.2	-8.8	-30.3	-1.5	.	.
CCc1cc2c(-c3ccccc3)cc(=O)oc2c(CN2CCOCC2)c1O	-0.2	8.6	0.3	-5.8	-3.1	-7.1	.	.
O=C(c1ccc([N+](=O)[O-])cc1[N+](=O)[O-])n1cnc2ccccc21	1.2	108.3*	-0.9	-19.7	-4.6	-16.5	44.1	68.4*
O=C(NCCCc1ccc(F)cc1)C1CCC(=O)N(CC2CCCCC2)C1 (stereo unspecified)	0.1	45.1	-0.8	-16.5	-20.4	2.9	.	.
CCCc1cc(=O)[nH]c(SCCc2ccccc2)n1	0.2	4.9	-0.7	-7.1	-10.4	10.6	.	.
O=c1ccnc(Sc2ncccc2[N+](=O)[O-])[nH]1	1.6	92.1*	0.9	-1.1	-29.5	0.7	48.5	47.2*
COC(=O)c1cc(=O)c2c(C)nc(C(Cl)(Cl)Cl)nc2[nH]1	1.5	79.0*	0.4	-7.8	-6.8	-13.3	45.5	15.3
Cc1ccc2nc3ccc(N4CCN(C)CC4)nn3c(=O)c2c1	-0.6	76.9*	-0.1	-12.8	-11.3	-7.0	35.9	25.3*
O=C(O)CCSc1nc2ccccc2s1	0.7	6.3	0.5	-6.5	-6.1	-5.1	.	.
COc1ccccc1NS(=O)(=O)c1ccc2oc(SCC(C)=O)nc2c1	12.1	13.8	11.5	3.0	-9.1	-13.9	.	.
Nc1c([N+](=O)[O-])cnnc1-c1ccccc1	-0.7	80.1*	-1.4	-7.8	2.4	-10.1	93.1*	100.6*
COc1cc(/C=C/C(=O)O)cc(S(=O)(=O)N(CC(C)C)CC(C)C)c1OC	1.2	17.9	0.1	-7.8	-18.7	-3.9	.	.
O=C(NNc1c2ccccc2nc2ccccc12)c1ccc(O)cc1O	0.5	102.5*	-1.9	-10.5	0.3	-10.9	84.3*	19.6*
CN(CC(=O)NC1CCCCC1)S(=O)(=O)c1cccc2nsnc12	0.4	94.9*	-0.7	-26.8	-30.4	-5.4	55.7*	36.6*
CCc1cc[n+](-c2nc([O-])sc2C=O)cc1	3.0	149.1*	1.9	-10.4	-9.6	-1.5	46.8	62.2*
CCOC(=O)N/N=C/c1ccc(N(CC)CC)cc1O	-0.8	12.7	-1.0	4.6	2.1	-5.8	.	.
